# From PubChem BioAssay
# The list is not random: actives were taken first. Their share in the collection is about 2.9%.
# CHO-K1 Ca antag: counter-screen for M1 antagonists: effect in parental CHO-K1 cells. AID 602250. 360,000 compounds, 0.6% hits. ATP-induced calcium, Fluo-8 fluorescence. inhibition, % at 3 µM;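 active = inhibition above a per-plate cutoff, the plate's mean sample inhibition plus 3 SD, cut at about 24% in these data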;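 also: 0% = DMSO plus EC80 ATP and 100% = DMSO alone without ATP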
# CHO parental Ca: ATP-evoked calcium signal inhibitors, parental CHO, primary screen, counter-screen for OX1R antagonist project, cell-based, fluorescence, Fluo-8 calcium dye; parental CHO-K1, ATP-induced calcium, Fluo-8 fluorescence; inhibition, % at 5.6 µM; 330,000 compounds, 0.63% hits; AID 463079, 2010;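 active = inhibition above that plate's mean sample inhibition plus 3 SD, cut at about 26% in these data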;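 also: 0% = ATP-challenged DMSO wells and 100% = DMSO wells without ATP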
#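 Material: parental CHO cells / Compound: single nominal dose of 5.6 µM per compound / Signal: Fluo-8 fluorescence / Replicates: singlicate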
# M1 ag parental: counter-screen for M1 agonists: effect in parental CHO-K1 cells; Fluo-8 calcium fluorescence; scaled to maximal ATP response, vehicle zero; activation, % at 3 µM; 360,000 compounds, 0.48% hits; AID 602248, 2012; in the data active = activation above about 15%;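 also: untransfected CHO-K1 host cells lacking M1 receptor as counterscreen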
# OX1R antag-1: antagonists of human orexin 1 receptor (OX1R); Orexin/Hypocretin receptor type 1 (Homo sapiens), O43613; OX1R-expressing cells, FRET antagonist read-out; inhibition, % at 6.6 µM; 330,000 compounds, 1.8% hits; in the data active = inhibition mostly above about 38%, no sharp cut-off; inactive = mostly below about 40%;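 also: 0% = agonist challenge alone and 100% = reference antagonist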
# Target sequence (O43613 whole entry, looked up): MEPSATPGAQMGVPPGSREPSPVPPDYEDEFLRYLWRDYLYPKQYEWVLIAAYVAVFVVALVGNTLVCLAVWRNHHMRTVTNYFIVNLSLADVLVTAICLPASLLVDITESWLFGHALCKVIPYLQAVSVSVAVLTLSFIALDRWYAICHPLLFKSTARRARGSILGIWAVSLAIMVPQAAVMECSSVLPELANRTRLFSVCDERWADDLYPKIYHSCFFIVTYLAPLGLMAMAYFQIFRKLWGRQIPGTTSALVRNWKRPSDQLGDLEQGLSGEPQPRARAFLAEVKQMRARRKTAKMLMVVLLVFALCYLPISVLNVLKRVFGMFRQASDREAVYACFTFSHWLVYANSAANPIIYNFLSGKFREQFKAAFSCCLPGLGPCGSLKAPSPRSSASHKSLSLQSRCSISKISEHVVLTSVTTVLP
# OX1R antag-2: OX1R (HCRTR1) antagonists, primary screen, fluorescence, CHO/OX1R cells, Fluo-8 calcium, orexin A; Fluo-8 calcium fluorescence; inhibition, % at 5 µM; 330,000 compounds, 0.43% hits;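 active = inhibition above its plate's threshold, mean inhibition of all tested compounds on the plate plus 3 SD, cut at about 37% in these data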;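 also: 0% = orexin A challenge wells and 100% = SB-334867-A antagonist wells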
# CHO-K1 Ca PAM: nonselective calcium activators in parental CHO-K1 cells, primary screen, counter-screen for M1 PAM project, cell-based, Fluo-8 calcium fluorescence, full deck, 1536-well; ATP EC20; 0% at ATP EC20, 100% at ATP max; activation, % at 3 µM; 360,000 compounds, 0.02% hits;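 active = activation above the run cutoff, the mean activation of all test compounds plus 3 SD, cut at about 40% in these data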;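 also: peak over basal fluorescence ratio in a 140 s read after ATP addition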
# An asterisk follows results filed as active; · = not tested or not shown.
SMILES,CHO-K1 Ca antag,CHO parental Ca,M1 ag parental,OX1R antag-1,OX1R antag-2,CHO-K1 Ca PAM
CC(=O)NC(C)(c1ccccc1)c1nc(-c2cc(F)cc(F)c2)cs1 (centres undefined),-6.7,·,1.0,·,·,9.2
c1ccc(CNc2nc(NCc3cccs3)nc3ccsc23)cc1,13.8,·,15.7*,·,·,10.6
COc1ccc(NS(=O)(=O)c2cc([N+](=O)[O-])ccc2N/N=C/c2c(C)[nH]c3ccccc23)cc1,-5.4,·,1.1,·,·,4.6
CCOC(=O)c1c2c3c(cccc3[nH]c1=O)C(=O)c1ccccc1-2,5.3,12.4,0.5,8.7,-22.5,5.6
Cc1nnc2n1CCCCC2,4.5,3.1,-0.3,12.2,17.0,-9.6
O=C(NCc1ccco1)c1nc2nc(-c3cccs3)cc(C(F)(F)F)n2n1,8.2,-20.4,0.2,70.5*,-25.4,2.4
COc1ccc(NS(=O)(=O)c2cccc3nonc23)c(OC)c1,-12.8,-3.2,0.8,26.2,-20.4,19.2
CCOC(=O)c1cc(=O)c2c([N+](=O)[O-])ccc(OC)c2o1,-0.7,-6.9,-0.1,69.8*,12.2,5.8
Cc1ccccc1NS(=O)(=O)c1cccc(-c2nnc(-c3ccccc3)o2)c1,-1.3,-15.7,0.2,40.4*,-11.3,-3.3
FC(F)Oc1ccc(NC(=S)NCCc2ccccn2)cc1,-9.7,-9.1,1.0,11.0,-16.7,31.5
N#Cc1ccc(OCC(=O)OCC(=O)Nc2sccc2C(N)=O)cc1,-7.7,5.6,16.0*,6.3,16.5,-9.4
Cc1c(-c2nc(N)nc(Nc3ccccc3F)n2)oc2ccccc12,-8.1,-2.0,0.2,38.8*,-4.7,8.6
CCOc1cccc(N)c1,-23.2,-16.3,0.7,3.1,-4.1,10.8
CC(=O)Nc1cccc(-c2csc(C(C)(NC(C)=O)c3ccccc3)n2)c1 (centres undefined),-3.8,·,1.0,·,·,13.6
COc1cc2c(cc1OC)C(c1ccc([N+](=O)[O-])cc1)N(C(C)=O)CC2 (centres undefined),-2.7,·,15.8*,·,·,15.7
CC(=O)Nc1ccc(S(=O)(=O)NCC2CC3CCC2C3)cc1 (centres undefined),3.8,·,2.6,·,·,-17.0
COc1ccc(CCNC(=O)c2ccc(CS(=O)(=O)c3ccc(C)cc3)o2)cc1OC,-8.9,-21.4,5.8,7.3,-26.8,-19.0
CCOc1ccc(CCNS(=O)(=O)c2ccc3c(c2)oc(=O)n3C)cc1OCC,11.2,-12.8,15.1*,27.4,-2.8,3.7
Cc1noc(C)c1COc1ccc(C(=O)N2CCCC(C(F)(F)F)C2)cc1 (centres undefined),-6.7,-10.9,2.4,5.5,-27.6,18.2
COc1cc(C)c(Br)cc1S(=O)(=O)NCCCN1CCOCC1,5.9,-4.9,19.8*,5.5,5.8,5.3
CCOc1ccsc1C(=O)O,29.9*,-2.2,1.1,22.5,-18.9,-26.9
CCCCN1CCCCC1C(=O)Nc1c(C)cc(C)cc1C (centres undefined),30.5*,-22.4,-0.3,12.6,-23.5,0.0
CNc1ccccc1C(C)(C)c1cc(-c2cccc(Br)c2)no1,6.4,45.2*,1.7,20.4,33.5,10.7
CN(C)c1ccc(N2C(=NC(=O)c3ccccc3)SC3CS(=O)(=O)CC32)cc1 (centres undefined),7.3,-10.0,0.1,-1.3,-6.9,-14.6
O=C1[C@H]2[C@H](C=CC[C@H]2C(=O)N2CCN(c3ccccc3)CC2)CCN1Cc1ccc(Cl)c(Cl)c1,-4.5,-21.6,1.9,16.2,-10.7,-5.7
CS(=O)(=O)c1ccc2nc(NC(=O)c3ccccc3Cl)sc2c1,-8.2,·,0.3,·,·,18.6
Cc1nn(C)c(C)c1CN(C)S(=O)(=O)c1ccc2ccccc2c1,24.9*,38.2*,10.9,52.6*,27.5,6.9
